Data published in ChEMBL document CHEMBL1150169, “Fatty acid synthase inhibitors from plants: isolation, structure elucidation, and SAR studies” (J Nat Prod, 2002).
Values after ≈ are worked out from the molar mass of the structure shown.

Experiments:
Candida albicans = assay: Antifungal activity against Candida albicans ATCC 90028; format: functional, organism-based
[1] = Inhibition of Saccharomyces cerevisiae fatty acid synthase
Method in brief: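 Yeast FAS semipurified by 50% ammonium sulfate precipitation of lysate (pH 6.6 phosphate, EDTA, DTT, protease inhibitors), dialyzed, and diluted to 250 mOD/min/mL. Samples preincubated with enzyme 30 min at room temperature, then mixed 1:1 with mix of 1 mM malonyl CoA and NADPH, 40 µM acetyl CoA, and 2 mM DTT. A340 read kinetically; rate over initial 2 min. IC50 from dose-response curves.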

Cryptococcus neoformans = assay: Antifungal activity against Cryptococcus neoformans ATCC 90113; format: functional, organism-based

| Structure (SMILES) | IC50 (Candida albicans) | IC50 [1] | IC50 (Cryptococcus neoformans) |
| --- | --- | --- | --- |
| COc1ccc(-c2cc(=O)c3c(O)cc(O)cc3o2)cc1-c1c(OC)cc(O)c2c(=O)cc(-c3ccc(O)cc3)oc12 | > 50 µg/mL | 49 µg/mL (≈ 86.5 µM) | > 50 µg/mL |
| CC(C)=CCc1c(O)ccc(C(=O)/C=C/c2ccc(O)cc2)c1O [ISOBAVACHALCONE] | 2 µg/mL (≈ 6.17 µM) | > 50 µg/mL | 45 µg/mL (≈ 139 µM) |

Second part, the compound after the results:

| IC50 (Candida albicans) | IC50 [1] | IC50 (Cryptococcus neoformans) | Structure (SMILES) |
| --- | --- | --- | --- |
| > 50 µg/mL | > 50 µg/mL | > 50 µg/mL | COc1cc(-c2cc(=O)c3c(O)c(OC)c(OC)c(OC)c3o2)cc(OC)c1OC [GARDENIN] |
| > 50 µg/mL | > 50 µg/mL | > 50 µg/mL | O=c1cc(-c2ccc(Cl)cc2)oc2c(Br)cc(Br)cc12 |
| > 50 µg/mL | 30 µg/mL (≈ 53.9 µM) | > 50 µg/mL | O=C1c2c(O)cc(O)cc2OC(c2ccc(O)cc2)C1c1c(O)cc(O)c2c(=O)cc(-c3ccc(O)c(O)c3)oc12 (stereo not given) |
